Activity calls are given as the source filed them. The rule behind the calls is not given here.
Tests used:
[1] = tested on: CCRF-CEM; assay: Anticancer activity against human CCRF-CEM cells assessed as growth inhibition at 10^-5 M; type: functional; details: read-out: GI
In short: (§1)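 NCI-60 human tumour cell line panel screened at a single concentration of 10^-5 M; value is percent growth inhibition relative to untreated growth.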

[2] = Anticancer activity against human BT549 cells assessed as growth inhibition at 10^-5 M; type: functional; details: BT-549, read-out: GI; in short: as §1
[3] = tested on: Oocyte; assay: Induction of immature stage VI Xenopus oocyte maturation assessed as spontaneous maturation measured as germinal vesicle (nuclear) breakdown at 100 uM after overnight incubation; type: functional, cell-based
In short: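 Isolated Xenopus oocytes (20 per well) incubated overnight with compound in DMSO at 100 μM final, no progesterone. The next morning, GVBD is scored as a white spot at the animal pole. Rate is expressed relative to DMSO controls, where 2.0 means spontaneous maturation.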

SMILES: C[C@@]12CC/C=C(/CO)CC[C@@H]3/C(=C\c4ccccc4Br)C(=O)O[C@@H]3[C@@H]1O2
- inhibition of growth at 10 µM [1]: 28.5%
- inhibition of growth at 10 µM [2]: 24.2%
- Activity [3]: Active

— ChEMBL document CHEMBL3352597, “Heck products of parthenolide and melampomagnolide-B as anticancer modulators that modify cell cycle progression” (Eur J Med Chem, 2014)
